Data from ChEMBL document CHEMBL1134663, “Investigation of 5-nitrofuran derivatives: synthesis, antibacterial activity, and quantitative structure-activity relationships” (J Med Chem, 2001).

What was measured:
[1] = system: Caulobacter vibrioides; assay: Compound was tested against gram-negative Caulobacter crescentus, strain NA 1000 bacteria; format: functional, organism-based; conditions: read-out: Log 1/IC50 (converted)
How it was run: (§1)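 Sequential broth macrodilution. S. aureus was grown in TSB at 37 °C and C. crescentus in PYE (peptone, yeast extract, 0.8 mM MgSO4, 0.5 mM CaCl2) at 30 °C. Inoculum was an 8 h exponential culture diluted to about 2 × 10^5 bacteria/mL and added 1:1 to 2-fold serial dilutions. Incubation was 12 h (S. aureus) or 20 h (C. crescentus). Growth was read at A600, and the 50% growth inhibition concentration is reported as log(1/IC50), µmol/mL.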

[2] = system: Staphylococcus aureus; assay: Activity against gram-positive Staphylococcus aureus strain ATCC 25923 bacteria; format: functional, organism-based; conditions: read-out: Log 1/IC50 (converted); how it was run: as §1

| Structure (SMILES) | IC50 [1] [mM] | IC50 [2] [mM] |
| --- | --- | --- |
| N#Cc1ccc2c(c1)C(=O)/C(=C/c1ccc([N+](=O)[O-])o1)O2 | 4.57 | 3.16 |
| CC(=O)Oc1ccc(Cl)cc1C(=O)/C=C/c1ccc([N+](=O)[O-])o1 | 50.1 | 10 |
| CCc1ccc(OC(C)=O)c(C(=O)/C=C/c2ccc([N+](=O)[O-])o2)c1 |  | 3.98 |
| COc1ccc2c(c1)C(=O)/C(=C/c1ccc([N+](=O)[O-])o1)O2 | 1.05 | 0.151 |
| O=C(/C=C/c1ccc([N+](=O)[O-])o1)c1cc(Cl)ccc1O |  | 11.7 |
| CCc1ccc(O)c(C(=O)/C=C/c2ccc([N+](=O)[O-])o2)c1 |  | 15.8 |
| Cc1ccc2c(c1)C(=O)/C(=C/c1ccc([N+](=O)[O-])o1)O2 | 1.26 | 0.115 |
| CC(=O)Oc1ccccc1C(=O)/C=C/c1ccc([N+](=O)[O-])o1 | 42.7 | 6.92 |
| CCCc1ccc2c(c1)C(=O)/C(=C/c1ccc([N+](=O)[O-])o1)O2 | 3.09 | 0.447 |
| CCc1ccc2c(c1)C(=O)/C(=C/c1ccc([N+](=O)[O-])o1)O2 | 2.75 | 0.447 |
| O=C(/C=C/c1ccc([N+](=O)[O-])o1)c1ccccc1O | 64.6 | 7.24 |
| CC(=O)Oc1ccc(C)cc1C(=O)/C=C/c1ccc([N+](=O)[O-])o1 |  | 4.79 |
| O=C1/C(=C/c2ccc([N+](=O)[O-])o2)Oc2ccccc21 | 1.29 | 0.302 |
| Cc1ccc(O)c(C(=O)/C=C/c2ccc([N+](=O)[O-])o2)c1 |  | 6.61 |
| O=C(/C=C/c1ccc([N+](=O)[O-])o1)c1cc([N+](=O)[O-])ccc1O | 14.8 | 17 |
| O=C1/C(=C/c2ccc([N+](=O)[O-])o2)Oc2ccc(Br)cc21 | 3.16 | 0.661 |
| CC(=O)Oc1ccc([N+](=O)[O-])cc1C(=O)/C=C/c1ccc([N+](=O)[O-])o1 | 14.8 | 16.2 |
| O=C1/C(=C/c2ccc([N+](=O)[O-])o2)Oc2ccc(Cl)cc21 | 5.25 | 0.575 |
| O=C1/C(=C/c2ccc([N+](=O)[O-])o2)Oc2ccc([N+](=O)[O-])cc21 | 11.7 | 3.98 |
